Results reported in ChEMBL document CHEMBL4118180, “Design, synthesis and evaluation of photoactivatable derivatives of microtubule (MT)-active [1,2,4]triazolo[1,5-a]pyrimidines” (Bioorg Med Chem Lett, 2018).
Active and inactive are the calls of the source. The rule behind the calls is not given here.

How the values were obtained:
Assay type in all cases: cell-based
Details in all cases: Homo sapiens
HEK293 [1] = assay: Induction of microtubule disruption in HEK293 cells assessed as total alpha tubulin levels after 4 hrs by ELISA relative to control
Outline: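 Total α-tubulin was measured by ELISA in lysates of HEK-293 cells after 4 h incubation with the test compound. Levels are expressed relative to vehicle-treated control cells. Significance was assessed by one-way ANOVA with Dunnett's post-hoc analysis.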

HEK293 [2] = assay: Induction of microtubule disruption in HEK293 cells assessed as total alpha tubulin levels at 10 uM after 4 hrs by ELISA relative to control
Outline: (§1)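 HEK-293 cells were exposed to the test compound at 1 or 10 μM for 4 h. Acetylated α-tubulin and total α-tubulin were then measured by ELISA in cell lysates. Levels are expressed relative to vehicle-treated control cells, as the average and SD of triplicate assays. Significance was tested by one-way ANOVA with Dunnett's post-hoc test. Changes in α-tubulin below 15% are treated as assay-to-assay variability.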

HEK293 [3] = assay: Induction of microtubule stabilization in HEK293 cells assessed as increase in acetylated alpha tubulin levels at 10 uM after 4 hrs by ELISA relative to control; outline: as §1
HEK293 [4] = assay: Induction of microtubule stabilization in HEK293 cells assessed as increase in acetylated alpha tubulin levels at 1 uM after 4 hrs by ELISA relative to control; outline: as §1
HEK293 [5] = assay: Induction of microtubule disruption in HEK293 cells assessed as total alpha tubulin levels at 1 uM after 4 hrs by ELISA relative to control; outline: as §1

Row | SMILES | Activity (HEK293 [1]) | fold change (FC) (HEK293 [2]) | fold change (FC) (HEK293 [3]) | fold change (FC) (HEK293 [4]) | fold change (FC) (HEK293 [5]) | Activity (HEK293 [3]) | Activity (HEK293 [4])
1 | CN(C)CCCOc1cc(F)c(-c2c(Cl)nc3ncnn3c2NCC2(C)N=N2)c(F)c1 | Dose-dependent effect | 0.19 | 0.29 | 10.5 | 0.36 |  | 
2 | C[C@@H](Nc1c(-c2c(F)cc(OCCCN(C)C)cc2F)c(Cl)nc2ncnn12)C1(C)N=N1 | Dose-dependent effect | 1.01 | 0.93 | 21.7 | 0.73 |  | 
3 | CC1(CNc2c(-c3c(F)cc(F)cc3F)c(Cl)nc3ncnn23)N=N1 |  | 1.03 | 3.42 | 1.56 | 1.08 |  | 
4 | C[C@H](Nc1c(-c2c(F)cc(F)cc2F)c(N=[N+]=[N-])nc2ncnn12)C(F)(F)F |  |  |  |  |  | inactive | inactive
5 | [N-]=[N+]=Nc1c(-c2c(F)cc(F)cc2F)c(Cl)nc2ncnn12 |  |  |  |  |  | inactive | inactive
6 | CNCCCOc1cc(F)c(-c2c(Cl)nc3ncnn3c2N[C@@H](C)C(F)(F)F)c(F)c1 |  | 0.14 | 0.1 | 7.07 | 0.51 |  | 
7 | C[C@@H](Nc1c(-c2c(F)cc(F)cc2F)c(Cl)nc2ncnn12)C1(C)N=N1 |  | 0.89 | 4.28 | 1.42 | 0.92 |  | 
8 | C[C@H](Nc1c(-c2c(F)cc(OCCCN(C)C)cc2F)c(Cl)nc2ncnn12)C1(C)N=N1 |  | 0.78 | 0.28 | 6.7 | 0.69 |  | 
9 | C[C@H](Nc1c(-c2c(F)cc(OCCCN(C)C)cc2F)c(Cl)nc2ncnn12)C(F)(F)F |  | 0.14 | 0.3 | 5.83 | 0.29 |  | 
10 | C[C@H](Nc1c(-c2c(F)cc(F)cc2F)c(Cl)nc2ncnn12)C1(C)N=N1 |  | 0.94 | 1.85 |  |  |  | 
11 | C[C@H](Nc1c(-c2c(F)cc(OCCCNC(=O)c3ccc(C4(C(F)(F)F)N=N4)cc3)cc2F)c(Cl)nc2ncnn12)C(F)(F)F |  | 0.88 | 3.65 | 1.3 | 1.31 |  | 
12 | CO[C@@H]1C[C@H]2CC[C@@H](C1)N2c1c(-c2c(F)cc(F)cc2F)c(Cl)nc2ncnn12 |  | 1.38 | 7.43 | 3.65 | 1.12 |  | 
